Test results taken from ChEMBL document CHEMBL1671706 (Antimicrob Agents Chemother, 2010).
≈ marks a conversion by molar mass, not a printed value.

What was measured:
Bacillus anthracis [1] = test: Antimicrobial activity against Bacillus anthracis by Etest; type: functional
Escherichia coli = test: Antimicrobial activity against Escherichia coli MC1000 by macrodilution method; type: functional
Summary of the method: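 Luria-Bertani medium, 30°C, shaking at 200 rpm, 14 h. Macrodilution per NCCLS aerobic criteria, with inoculum 5 × 10^5 cells/ml. DMSO-dissolved compounds were diluted 2-fold through the tubes, with a DMSO control. MIC is the lowest concentration preventing visible growth in triplicate, confirmed periodically by no absorbance at 600 nm.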

Bacillus cereus [2] = test: Antimicrobial activity against Bacillus cereus UW85 by macrodilution method; type: functional
Summary of the method: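 Tube macrodilution per NCCLS. Strain grown in Luria-Bertani medium, 37°C, shaking at 200 rpm, 16 h. Inoculum 5 × 10^5 cells/ml. DMSO stocks diluted 2-fold through the tubes, with a DMSO-matched control. MIC is the lowest concentration without visible growth in triplicate, occasionally checked as no detectable absorbance at 600 nm.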

Staphylococcus aureus [3] = test: Antimicrobial activity against Staphylococcus aureus FRI 100 by macrodilution method; type: functional
Summary of the method: (§1)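 Static culture in Luria-Bertani medium, 37°C, 14 h. NCCLS macrodilution, inoculum 5 × 10^5 cells/ml. Compounds in DMSO were 2-fold serially diluted through the inoculated tubes, with a DMSO-matched control. MIC is the lowest concentration preventing visible growth in triplicate, periodically confirmed by lack of absorbance at 600 nm.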

Staphylococcus aureus [4] = test: Antimicrobial activity against Staphylococcus aureus FRI 361 by macrodilution method; type: functional; summary of the method: as §1
Bacillus anthracis [5] = test: Antimicrobial activity against Bacillus anthracis Sterne 7702 by macrodilution method; type: functional
Pseudomonas aeruginosa = test: Antimicrobial activity against Pseudomonas aeruginosa K by macrodilution method; type: functional
Summary of the method: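 Grown in Luria-Bertani medium at 37°C, shaking at 200 rpm, 16 h. NCCLS macrodilution with 5 × 10^5 cells/ml inoculum. Compounds in DMSO formed a 2-fold tube dilution series, with a control at equal DMSO. MIC was read visually as the lowest growth-preventing concentration in triplicate, periodically confirmed by no detectable A600.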

Enterococcus faecalis = test: Antimicrobial activity against Enterococcus faecalis 1131 by macrodilution method; type: functional
Summary of the method: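 Brain heart infusion medium, static, 37°C, 14 h. NCCLS macrodilution, starting inoculum 5 × 10^5 cells/ml. Compounds in DMSO were 2-fold serially diluted across the inoculated tubes, with a matched DMSO control. MIC is the lowest concentration with no visible growth in triplicate, sometimes verified as no detectable A600.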

Caulobacter vibrioides = test: Antimicrobial activity against Caulobacter crescentus CB15N by macrodilution method; type: functional
Summary of the method: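 Peptone-yeast extract medium, 30°C, shaking at 200 rpm, 22 h. NCCLS macrodilution from 5 × 10^5 cells/ml. Compounds in DMSO given as a 2-fold tube series, with a control at the highest DMSO level. Endpoint is the lowest concentration preventing growth in triplicate by eye, periodically confirmed by absence of A600.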

Bacillus cereus [6] = test: Antimicrobial activity against Bacillus cereus; type: functional
[7] = Toxicity in po dosed female Sherman rat; type: organism-based; settings: in vivo
[8] = Toxicity in po dosed male Sherman rat; type: organism-based; settings: in vivo

Work on `CC1(C)S[C@@H]2[C@H](NC(=O)Cc3ccccc3)C(=O)N2[C@H]1C(=O)O` [PENICILLIN G] yielded an MIC (Bacillus anthracis [1]) of 0.02 µM (≈ 0.00669 µg/mL).

`Oc1ccc(Cl)cc1Cc1cc(Cl)cc(Cc2cc(Cl)cc(Cc3cc(Cl)ccc3O)c2O)c1O` showed an MIC (Escherichia coli) greater than 80 µM, an MIC (Bacillus cereus [2]) of 0.08 µM (≈ 0.044 µg/mL) and an MIC (Staphylococcus aureus [3]) of 0.16 µM (≈ 0.088 µg/mL). It also gave an MIC (Staphylococcus aureus [4]) of 0.3 µM (≈ 0.165 µg/mL), an MIC (Bacillus anthracis [5]) of 0.16 µM (≈ 0.088 µg/mL) and an MIC (Pseudomonas aeruginosa) greater than 80 µM. The MIC (Enterococcus faecalis) was 0.3 µM (≈ 0.165 µg/mL) and the MIC (Caulobacter vibrioides) was 0.3 µM (≈ 0.165 µg/mL).

For `CN(C)[C@@H]1C(O)=C(C(N)=O)C(=O)[C@@]2(O)C(O)=C3C(=O)c4c(O)cccc4[C@@](C)(O)[C@H]3C[C@@H]12` [TETRACYCLINE], the MIC (Bacillus anthracis [1]) was 0.07 µM (≈ 0.0311 µg/mL).

For `Oc1ccc(Cl)cc1Cc1cc(Cl)cc(Cc2cc(Cl)ccc2O)c1O`, the MIC (Escherichia coli) was 5 µM (≈ 2.05 µg/mL), the MIC (Bacillus cereus [2]) was 0.3 µM (≈ 0.123 µg/mL) and the MIC (Staphylococcus aureus [3]) was 0.08 µM (≈ 0.0328 µg/mL). For the same compound, the MIC (Staphylococcus aureus [4]) was 0.6 µM (≈ 0.246 µg/mL), the MIC (Bacillus anthracis [5]) was 0.3 µM (≈ 0.123 µg/mL) and the MIC (Bacillus cereus [6]) was 0.3 µM (≈ 0.123 µg/mL). The MIC (Pseudomonas aeruginosa) was 40 µM (≈ 16.4 µg/mL), the MIC (Enterococcus faecalis) was 1.3 µM (≈ 0.533 µg/mL) and the MIC (Caulobacter vibrioides) was 2.5 µM (≈ 1.02 µg/mL).

With `Oc1ccc(Cl)cc1Cc1cc(Cl)cc(Cc2cc(Cl)cc(Cc3cc(Cl)cc(Cc4cc(Cl)ccc4O)c3O)c2O)c1O` the MIC (Escherichia coli) was greater than 80 µM, the MIC (Bacillus cereus [2]) was 0.3 µM (≈ 0.207 µg/mL) and the MIC (Staphylococcus aureus [3]) was 5 µM (≈ 3.45 µg/mL). The MIC (Staphylococcus aureus [4]) was 5 µM (≈ 3.45 µg/mL), the MIC (Bacillus anthracis [5]) was 1.3 µM (≈ 0.898 µg/mL) and the MIC (Pseudomonas aeruginosa) was greater than 80 µM. For the same compound, the MIC (Enterococcus faecalis) was 0.6 µM (≈ 0.415 µg/mL) and the MIC (Caulobacter vibrioides) was 5 µM (≈ 3.45 µg/mL).

Compound `Oc1ccc(Cl)cc1Cc1cc(Cl)ccc1O` [DICHLOROPHEN] has an MIC (Escherichia coli) of 160 µM (≈ 43.1 µg/mL), an LD50 [7] of 1680 mg/kg and an MIC (Bacillus cereus [2]) of 10 µM (≈ 2.69 µg/mL). It also gave an LD50 [8] of 1510 mg/kg, an MIC (Staphylococcus aureus [3]) of 20 µM (≈ 5.38 µg/mL) and an MIC (Staphylococcus aureus [4]) of 20 µM (≈ 5.38 µg/mL). The MIC (Bacillus anthracis [5]) was 5 µM (≈ 1.35 µg/mL), the MIC (Pseudomonas aeruginosa) was greater than 320 µM and the MIC (Enterococcus faecalis) was 80 µM (≈ 21.5 µg/mL). For the same compound, the MIC (Caulobacter vibrioides) was 20 µM (≈ 5.38 µg/mL).
